# Assay results from ChEMBL document CHEMBL1138590, “Discovery of novel dihydro-9,10-ethano-anthracene carboxamides as glucocorticoid receptor modulators” (Bioorg Med Chem Lett, 2009).
# How the values were obtained:
# [1] = target: T1, Progesterone receptor (Homo sapiens, UniProt P06401); experiment: Displacement of […] from progesterone receptor by fluorescence polarization assay
# T1 sequence (P06401 whole entry): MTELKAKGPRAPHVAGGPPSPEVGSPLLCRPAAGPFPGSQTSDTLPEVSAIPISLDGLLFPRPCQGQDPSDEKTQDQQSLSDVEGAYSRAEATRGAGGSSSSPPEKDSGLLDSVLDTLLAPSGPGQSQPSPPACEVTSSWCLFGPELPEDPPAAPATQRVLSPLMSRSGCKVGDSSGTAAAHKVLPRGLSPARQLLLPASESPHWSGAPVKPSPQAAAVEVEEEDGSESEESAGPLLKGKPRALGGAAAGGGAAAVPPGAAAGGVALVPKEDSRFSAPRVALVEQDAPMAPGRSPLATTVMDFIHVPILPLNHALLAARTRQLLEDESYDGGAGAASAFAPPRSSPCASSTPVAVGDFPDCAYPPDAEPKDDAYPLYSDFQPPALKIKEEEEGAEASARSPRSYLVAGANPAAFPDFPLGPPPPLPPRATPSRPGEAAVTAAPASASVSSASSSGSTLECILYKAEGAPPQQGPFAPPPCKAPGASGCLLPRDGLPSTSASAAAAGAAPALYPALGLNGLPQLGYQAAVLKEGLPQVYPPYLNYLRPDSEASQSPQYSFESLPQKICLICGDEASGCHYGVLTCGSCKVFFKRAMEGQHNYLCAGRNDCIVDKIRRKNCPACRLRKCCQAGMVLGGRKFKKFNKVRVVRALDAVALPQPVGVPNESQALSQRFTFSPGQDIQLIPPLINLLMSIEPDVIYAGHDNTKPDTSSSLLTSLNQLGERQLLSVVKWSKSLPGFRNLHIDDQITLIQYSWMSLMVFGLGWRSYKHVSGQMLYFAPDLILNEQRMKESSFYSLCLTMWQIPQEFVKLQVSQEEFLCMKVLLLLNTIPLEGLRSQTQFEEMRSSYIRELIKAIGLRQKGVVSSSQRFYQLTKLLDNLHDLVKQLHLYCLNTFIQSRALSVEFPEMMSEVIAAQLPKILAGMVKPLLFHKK
# Outline: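 Fluorescence polarization competition binding: the test compound competes with a fluorescently labelled ligand for binding to the full-length receptor or its ligand-binding domain. IC50 is fitted from the polarization signal with a four-parameter logistic equation. Ki is derived by Cheng–Prusoff, Ki = IC50/(1 + ligand concentration/Kd). Values are means of duplicate experiments.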
# [2] = target: T2, Glucocorticoid receptor (Homo sapiens, UniProt P04150); experiment: Agonist activity at GR ligand binding domain expressed in human NP1 cells assessed as glucocorticoid response element transactivation by GAL4 luciferase reporter gene assay; assay type: cell-based
# T2 sequence (P04150 whole entry): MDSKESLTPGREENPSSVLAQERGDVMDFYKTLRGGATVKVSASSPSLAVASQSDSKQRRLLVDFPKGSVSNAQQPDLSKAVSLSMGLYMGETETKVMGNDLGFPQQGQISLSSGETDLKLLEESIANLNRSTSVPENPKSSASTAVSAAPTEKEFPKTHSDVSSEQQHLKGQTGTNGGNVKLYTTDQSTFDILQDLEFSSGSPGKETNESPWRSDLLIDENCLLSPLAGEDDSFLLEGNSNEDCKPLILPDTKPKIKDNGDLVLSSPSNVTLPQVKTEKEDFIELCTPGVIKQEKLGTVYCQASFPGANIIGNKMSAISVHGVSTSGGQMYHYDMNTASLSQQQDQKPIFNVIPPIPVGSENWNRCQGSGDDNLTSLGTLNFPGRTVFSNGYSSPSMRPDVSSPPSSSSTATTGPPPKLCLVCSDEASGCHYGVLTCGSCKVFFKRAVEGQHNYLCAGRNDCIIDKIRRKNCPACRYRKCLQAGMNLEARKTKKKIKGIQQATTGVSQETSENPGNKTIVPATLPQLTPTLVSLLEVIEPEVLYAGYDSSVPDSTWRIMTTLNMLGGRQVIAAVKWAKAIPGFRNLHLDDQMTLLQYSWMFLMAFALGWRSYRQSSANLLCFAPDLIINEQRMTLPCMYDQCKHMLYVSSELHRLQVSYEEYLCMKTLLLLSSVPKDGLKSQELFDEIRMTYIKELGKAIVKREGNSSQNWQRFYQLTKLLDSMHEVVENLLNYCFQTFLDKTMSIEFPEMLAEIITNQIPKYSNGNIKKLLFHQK
# [3] = target: T2, Glucocorticoid receptor; experiment: Transrepression activity at GR in IL-1-beta-stimulated human A549 cells assessed as inhibition of NF-kappaB-dependent E-selectin transcription by luciferase reporter gene assay; assay type: cell-based
# [4] = target: T3, Mineralocorticoid receptor (Homo sapiens) (UniProt P08235); experiment: Antagonist activity at mineralocorticoid receptor in human A549 cells assessed as inhibition of 1.25 nM aldosterone-induced effect at 0.1 uM; assay type: functional, cell-based
# T3 sequence (whole entry): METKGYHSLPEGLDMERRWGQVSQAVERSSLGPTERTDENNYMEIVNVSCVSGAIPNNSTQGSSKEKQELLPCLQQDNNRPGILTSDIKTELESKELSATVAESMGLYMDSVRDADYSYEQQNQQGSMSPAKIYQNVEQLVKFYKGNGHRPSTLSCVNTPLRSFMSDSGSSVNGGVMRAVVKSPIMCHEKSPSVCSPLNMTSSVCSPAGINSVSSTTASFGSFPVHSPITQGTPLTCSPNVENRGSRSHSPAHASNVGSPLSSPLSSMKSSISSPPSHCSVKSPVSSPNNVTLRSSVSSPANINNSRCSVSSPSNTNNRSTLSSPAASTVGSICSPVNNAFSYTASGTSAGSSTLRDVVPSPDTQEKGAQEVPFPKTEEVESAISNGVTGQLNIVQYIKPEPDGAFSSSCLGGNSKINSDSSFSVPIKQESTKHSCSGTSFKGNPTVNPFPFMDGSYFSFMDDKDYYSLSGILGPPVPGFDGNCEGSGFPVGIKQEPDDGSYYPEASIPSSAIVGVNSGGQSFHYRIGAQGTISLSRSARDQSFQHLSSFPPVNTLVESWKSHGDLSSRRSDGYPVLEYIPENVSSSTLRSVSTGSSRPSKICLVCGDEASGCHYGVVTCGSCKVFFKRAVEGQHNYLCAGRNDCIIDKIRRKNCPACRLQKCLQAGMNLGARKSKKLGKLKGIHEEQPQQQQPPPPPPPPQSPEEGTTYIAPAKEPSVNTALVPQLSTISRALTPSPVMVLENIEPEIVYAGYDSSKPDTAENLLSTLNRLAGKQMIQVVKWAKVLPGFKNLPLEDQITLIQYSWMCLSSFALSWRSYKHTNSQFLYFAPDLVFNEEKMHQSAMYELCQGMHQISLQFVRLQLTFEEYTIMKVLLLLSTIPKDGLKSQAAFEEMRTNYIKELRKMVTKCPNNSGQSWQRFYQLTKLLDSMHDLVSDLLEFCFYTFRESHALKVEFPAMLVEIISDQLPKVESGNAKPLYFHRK
SMILES,Ki [1] [nM],EC50 [2] [nM],EC50 [3] [nM],inhibition [4] [%]
C[C@@]1(C(=O)Nc2nccs2)CC2(C#N)c3ccccc3C1c1ccccc12,34,> 10000,19.4,47
C[C@@]1(C(=O)Nc2nccs2)CC2c3ccccc3C1c1ccccc12,147,,,3
